Data: ChEMBL document CHEMBL3739300, “Chemical Constituents from the Fruiting Bodies of Hexagonia apiaria and Their Anti-inflammatory Activity” (J Nat Prod, 2015)
The source made the active and inactive calls. The calls are words filed in the database; no cut-off is given here.

How the values were obtained:
Format in all cases: functional, cell-based
[1] = Antiinflammatory activity in human neutrophils assessed as inhibition of FMLP/CB-induced superoxide anion generation by spectrophotometry; details: Neutrophil
Method in brief: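 Neutrophils from healthy donors (20−30 y) isolated by dextran sedimentation, Ficoll (1.077 g/mL) centrifugation and hypotonic lysis, kept in Ca2+-free HBSS pH 7.4 at 4 °C. Cells (6 × 10^5/mL) with 0.5 mg/mL ferricytochrome c and 1 mM Ca2+, 37 °C 2 min, drug or 0.1% DMSO 5 min. Stimulated with 100 nM FMLP after 1 μg/mL cytochalasin B, 3 min. SOD-inhibitable (100 U/mL) absorbance at 550 nm; IC50, n = 3−4.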

Neutrophil = test: (§1) Antiinflammatory activity in human neutrophils assessed as inhibition of FMLP/CB-induced elastase release
Method in brief: (§2)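 Donor neutrophils (isolated by dextran, Ficoll, hypotonic lysis; Ca2+-free HBSS pH 7.4) at 6 × 10^5/mL with 100 μM MeO-Suc-Ala-Ala-Pro-Val-p-nitroanilide. Equilibrated 37 °C 2 min, drug or 0.1% DMSO vehicle 5 min, then activated with 100 nM FMLP plus 0.5 μg/mL cytochalasin B. Absorbance at 405 nm monitored continuously; percent of FMLP/CB-activated drug-free control; IC50, n = 3−4.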

[2] = as §1; details: Neutrophil; method in brief: as §2

IC50 [1] [µM]	IC50 [2] [µM]	Structure (SMILES)	inhibition (Neutrophil)
> 10		CC1=C(C)C2(C[C@@H](C)[C@H]3[C@@H](C[C@@]4(C)C5=C(CC[C@]34C)[C@@]3(C)CC[C@@H](O)C(C)(C)[C@@H]3CC5)O2)OC1=O (some centres not stated)	inactive
6	> 10	C=C(CC[C@@H](C(=O)O)[C@H]1CC[C@@]2(C)C3=C(CC[C@]12C)[C@@]1(C)C[C@H](O)[C@H](O)C(C)(C)[C@@H]1CC3)C(C)C	
> 10		CC1=C(C)C2(C[C@@H](C)[C@H]3[C@@H](C[C@@]4(C)C5=C(CC[C@]34C)[C@@]3(C)CC[C@@H](O)[C@@](C)(C=O)[C@@H]3CC5)O2)OC1=O (some centres not stated)	inactive
1.9	4.3	CC1=C(C)C2(C[C@@H](C)[C@H]3[C@@H](C[C@@]4(C)C5=C(CC[C@]34C)[C@@]3(C)CC[C@@H](OC(=O)CC(=O)O)C(C)(C)[C@@H]3CC5)O2)OC1=O (some centres not stated)	
> 10		COC(=O)CC(=O)O[C@@H]1CC[C@]2(C)C3=C(CC[C@H]2C1(C)C)[C@]1(C)C[C@H]2OC4(C[C@@H](C)[C@@H]2[C@@]1(C)CC3)OC(=O)C(C)=C4C (some centres not stated)	inactive
0.4	1.5	O=c1cc(N2CCOCC2)oc2c(-c3ccccc3)cccc12 [LY-294002]	
